Reference: ChEMBL document CHEMBL4334522, “Optimization Strategy of Novel Peptide-Based Michael Acceptors for the Treatment of Human African Trypanosomiasis” (J Med Chem, 2019)
The source made the active and inactive calls. The calls are words filed in the database; no cut-off is given here.

What was measured:
[1] = target: Rhodesain (Trypanosoma brucei rhodesiense) (UniProt Q95PM0); assay: Inhibition of Trypanosoma brucei rhodesiense rhodesain expressed in Pichia pastoris assessed as second order rate constant obtained from ratio of Kinact to Ki measured for 30 mins using Cbz-Phe-Arg-AMC as substrate by fluorescence assay
Summary of the method: (§1)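 Continuous rhodesain assay using 7 inhibitor concentrations spanning minimal to full inhibition, with 10 µM Cbz-Phe-Arg-AMC. Buffer: 50 mM sodium acetate pH 5.5, 5 mM EDTA, 200 mM NaCl, 0.005% Brij 35; enzyme buffer had 5 mM DTT instead. Read at room temperature for 30 min, ex 380/em 460 nm. kobs came from fitting progress curves to F = A(1−exp(−kobs·t)) + B. Fitting kobs against [I] hyperbolically gave kinac and Kiapp. Kiapp was corrected by (1+[S]/Km) with Km 0.9 µM, and k2nd = kinac/Ki. Each assay was run twice in duplicate.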

Procathepsin L [2] = target: T1, Procathepsin L (Homo sapiens, UniProt P07711); assay: Inhibition of human Cathepsin L assessed as inhibition constant using Cbz-Phe-Arg-AMC as substrate by fluorescence assay
Target sequence in this assay (P07711 whole entry): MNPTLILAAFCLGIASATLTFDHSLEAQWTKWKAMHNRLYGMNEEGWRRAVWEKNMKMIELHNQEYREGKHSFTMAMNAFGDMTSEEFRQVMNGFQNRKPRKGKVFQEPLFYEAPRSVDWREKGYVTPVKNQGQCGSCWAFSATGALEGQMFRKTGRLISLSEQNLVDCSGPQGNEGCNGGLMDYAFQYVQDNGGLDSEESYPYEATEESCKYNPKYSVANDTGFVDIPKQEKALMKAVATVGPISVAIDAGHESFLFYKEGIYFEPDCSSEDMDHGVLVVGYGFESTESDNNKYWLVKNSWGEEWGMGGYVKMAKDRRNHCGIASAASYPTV

[3] = target: Rhodesain (Trypanosoma brucei rhodesiense) (UniProt Q95PM0); assay: Inhibition of Trypanosoma brucei rhodesiense rhodesain expressed in Pichia pastoris assessed as first-order rate constant measured for 30 mins using Cbz-Phe-Arg-AMC as substrate by fluorescence assay; summary of the method: as §1
[4] = target: Rhodesain (Trypanosoma brucei rhodesiense) (UniProt Q95PM0); assay: Inhibition of Trypanosoma brucei rhodesiense rhodesain expressed in Pichia pastoris at 50 uM measured for 30 mins using Cbz-Phe-Arg-AMC as substrate by fluorescence assay relative to control
Summary of the method: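 Recombinant rhodesain screened with inhibitor at 50 µM against an equivalent DMSO negative control. AMC release from 10 µM Cbz-Phe-Arg-AMC was followed continuously for 30 min.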

Procathepsin L [5] = target: T1, Procathepsin L; assay: Inhibition of human Cathepsin L assessed as first-order rate constant using Cbz-Phe-Arg-AMC as substrate by fluorescence assay
Target sequence in this assay (P07711 114-333 limits assumed): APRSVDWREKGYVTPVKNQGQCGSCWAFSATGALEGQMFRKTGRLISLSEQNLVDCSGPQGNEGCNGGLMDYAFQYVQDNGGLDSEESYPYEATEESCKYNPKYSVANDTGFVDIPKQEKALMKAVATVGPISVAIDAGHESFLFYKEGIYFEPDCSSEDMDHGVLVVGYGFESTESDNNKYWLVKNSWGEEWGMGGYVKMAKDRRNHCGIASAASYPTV

Rhodesain = Rhodesain (Trypanosoma brucei rhodesiense, UniProt Q95PM0); assay: Inhibition of Trypanosoma brucei rhodesiense rhodesain expressed in Pichia pastoris assessed as inhibition constant measured for 30 mins using Cbz-Phe-Arg-AMC as substrate by fluorescence assay
Summary of the method: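 Recombinant rhodesain, continuous fluorimetric assay with Cbz-Phe-Arg-AMC at 10 µM, ex 380/em 460 nm, read 30 min at room temperature. Buffer: 50 mM sodium acetate pH 5.5, 5 mM EDTA, 200 mM NaCl, 0.005% Brij 35; enzyme buffer has 5 mM DTT. Seven inhibitor concentrations. kobs from progress-curve fits, hyperbolic fit gives Kiapp, corrected with Km 0.9 µM to Ki. Two independent assays in duplicate.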

Procathepsin L [6] = target: T1, Procathepsin L; assay: Inhibition of human Cathepsin L assessed as second order rate constant obtained from ratio of Kinact to Ki using Cbz-Phe-Arg-AMC as substrate by fluorescence assay
Target sequence in this assay (P07711 114-333 limits assumed): as above

[7] = test system: Trypanosoma brucei brucei; assay: Antitrypanosomal activity against blood stage form of Trypanosoma brucei brucei 449 incubated for 24 hrs by ATPlite assay; format: functional, organism-based; settings: Trypanosoma brucei, 449, 24 h
Summary of the method: (§2)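 Bloodstream-form T. b. brucei 449 (Lister 427 descendant) cultured in HMI-9 with 10% FCS, penicillin/streptomycin and 0.2 µg/mL phleomycin at 37°C, 5% CO2. Cells seeded at 2500 cells/mL. Compounds from 5 mM stocks were serially diluted 1:2 to give 16.7 µM to 32.5 nM final. Controls: 0.3% DMSO (negative) and 10% DMSO (positive). Incubated 24 h or 48 h, in two separate triplicates. Viability read by ATPlite luminescence; EC50 taken from dose-response curves.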

[8] = test system: Trypanosoma brucei brucei; assay: Antitrypanosomal activity against blood stage form of Trypanosoma brucei brucei 449 incubated for 48 hrs by ATPlite assay; format: functional, organism-based; settings: Trypanosoma brucei, 449, 48 h; summary of the method: as §2
[9] = target: Rhodesain (Trypanosoma brucei rhodesiense) (UniProt Q95PM0); assay: Irreversible inhibition of Trypanosoma brucei rhodesiense rhodesain expressed in Pichia pastoris at 0.005 to 0.5 nM measured for 30 mins using Cbz-Phe-Arg-AMC as substrate by fluorescence assay; summary of the method: as §1

Sequence of Rhodesain (Q95PM0 whole entry): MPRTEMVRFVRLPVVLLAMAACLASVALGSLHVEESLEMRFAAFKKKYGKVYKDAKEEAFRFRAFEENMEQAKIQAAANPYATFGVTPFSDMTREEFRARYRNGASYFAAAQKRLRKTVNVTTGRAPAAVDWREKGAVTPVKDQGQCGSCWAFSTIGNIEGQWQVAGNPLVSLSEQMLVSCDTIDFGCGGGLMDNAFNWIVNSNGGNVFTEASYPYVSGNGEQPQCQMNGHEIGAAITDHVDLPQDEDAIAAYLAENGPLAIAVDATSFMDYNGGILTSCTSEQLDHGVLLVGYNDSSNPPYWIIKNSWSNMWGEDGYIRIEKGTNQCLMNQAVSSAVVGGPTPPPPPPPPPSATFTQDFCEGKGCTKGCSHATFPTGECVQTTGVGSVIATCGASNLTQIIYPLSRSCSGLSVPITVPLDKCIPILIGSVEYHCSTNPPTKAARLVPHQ
Sequence of Rhodesain (Trypanosoma brucei rhodesiense) (Q95PM0 1-450): as the sequence (Q95PM0 whole entry) above

Structure (SMILES) | K [1] [×10³ /M/min] | Ki (Procathepsin L [2]) [nM] | Kinact [3] [min⁻¹] | inhibition [4] [%] | Kinact (Procathepsin L [5]) [min⁻¹] | Ki (Rhodesain) [nM] | K (Procathepsin L [6]) [×10³ /M/min] | EC50 [7] [nM] | EC50 [8] [nM] | inhibition [9]
CC(=O)/C=C/[C@H](CCc1ccccc1)NC(=O)[C@H](Cc1ccccc1)NC(=O)N1CCOCC1 | 157 | 175 | 0.00049 | 85 to 100 | 0.0039 | 3.1 | 23 |  |  | 
CC(=O)/C=C/[C@H](CCc1ccccc1)NC(=O)[C@H](Cc1ccccc1)NC(=O)c1ccc2c(c1)OCO2 | 15300 | 10.2 | 0.0005 | 85 to 100 | 0.0016 | 0.034 | 157 | 5000 | 3700 | 
CC(=O)/C=C/[C@H](CCc1ccccc1)NC(=O)[C@H](CCc1ccccc1)NC(=O)OCc1ccccc1 | 137 | 453 | 0.00072 | 85 to 100 | 0.0056 | 5.54 | 12 | 550 | 440 | 
CC(=O)/C=C/[C@H](CCc1ccccc1)NC(=O)[C@H](Cc1ccccc1)NC(=O)c1ccc(C(F)(F)F)cc1 | 175000 | 4.1 | 0.00075 | 85 to 100 | 0.0015 | 0.0044 | 380 |  |  | 
CC(=O)/C=C/[C@H](CCc1ccccc1)NC(=O)[C@H](Cc1ccccc1)NC(=O)c1ccc(F)cc1 | 881000 | 1.5 | 0.0009 | 85 to 100 | 0.0018 | 0.0011 | 1230 | 5100 | 3600 | Active
CCC(=O)/C=C/[C@H](CCc1ccccc1)NC(=O)[C@H](Cc1ccccc1)NC(=O)OCc1ccccc1 | 1800 | 108 | 0.00082 | 85 to 100 | 0.0071 | 0.5 | 67 |  |  | 
CC(=O)/C=C/[C@H](CCc1ccccc1)NC(=O)[C@H](Cc1ccccc1)NC(=O)c1ccc(F)cc1F | 107000 | 35 | 7e-05 | 85 to 100 | 0.0015 | 0.0006 | 52 | 740 | 670 | 
CC(=O)/C=C/[C@H](CCc1ccccc1)NC(=O)[C@H](Cc1ccccc1)NC(=O)c1ccc(Cl)cc1 | 29300 | 0.6 | 0.0008 | 85 to 100 | 0.0018 | 0.029 | 3030 | 4800 | 3200 | 
CC(=O)/C=C/[C@H](CCc1ccccc1)NC(=O)[C@H](Cc1ccccc1)NC(=O)c1cc(F)cc(F)c1 | 113000 | 14.8 | 0.0016 | 85 to 100 | 0.0022 | 0.015 | 156 | 4000 | 3400 | 
CC(=O)/C=C/[C@H](CCc1ccccc1)NC(=O)[C@H](Cc1ccccc1)NC(=O)c1c(F)cccc1F | 151000 | 230 | 0.0012 | 85 to 100 | 0.002 | 0.0076 | 8.9 |  |  | 
CC(=O)/C=C/[C@H](CCc1ccccc1)NC(=O)[C@H](Cc1ccccc1)NC(=O)c1ccc2c(c1)OCCO2 | 7200 | 78.2 | 0.0043 | 85 to 100 | 0.0076 | 0.74 | 102 |  |  | 
CC(=O)/C=C/[C@H](CCc1ccccc1)NC(=O)[C@H](Cc1ccccc1)NC(=O)N1CCN(C)CC1 | 266 | 158 | 0.00042 | 85 to 100 | 0.0047 | 1.8 | 31 |  |  | 
CC(=O)/C=C/[C@H](CCc1ccccc1)NC(=O)[C@H](Cc1ccccc1)NC(=O)c1cccc(F)c1 | 149000 | 47 | 0.0032 | 85 to 100 | 0.0019 | 0.023 | 41 |  |  | 
CC(=O)/C=C/[C@H](CCc1ccccc1)NC(=O)[C@H](Cc1ccccc1)NC(=O)c1ccccc1F | 230000 | 5.3 | 0.0006 | 85 to 100 | 0.0011 | 0.003 | 313 |  |  | 
CC(=O)/C=C/[C@H](CCc1ccccc1)NC(=O)[C@H](Cc1ccccc1)NC(=O)Cc1ccc2c(c1)OCO2 | 435 | 90.3 | 0.00085 | 85 to 100 | 0.0053 | 2.1 | 59 |  |  | 
